Assay outcomes: PubChem BioAssay, Johns Hopkins Ion Channel Center
RGS4 act = RGS4 potentiation or activation. B-score at 10 µM. 310,000 tested, 0.92% active. HEK293 M3R/inducible RGS4, carbachol calcium flux Fluo4; active compounds read low;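 active = B-score of the integrated calcium signal more than 4 SD below the library mean, with starting fluorescence not abnormally high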;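 note: negative B-score means reduced calcium response which marks RGS4 activation or potentiation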
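Material: Inducible-RGS4 HEK293 cells carrying M3 receptor; also added: carbachol at ECmax as muscarinic agonist stimulus; incubation: compound preincubation 20 min at room temperature before agonist; signal: Fluo4-AM (2 µM) calcium-flux fluorescence, kinetic read; measure: integrated calcium ratio converted to B score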
MrgX1 antag = antagonists of human MrgX1 receptor | B-score at 10 µM | 310,000 tested, 1.3% active | Q96LB2 | MRGX1-HEK293 calcium flux, Fluo-4, BAM8-22 antagonism; active compounds read low;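 active = calcium-response B-score plate-corrected more than 3 library SD below zero, starting fluorescence within 5 deviations, no agonist response on first addition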;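 note: peak minus trough fluorescence over baseline after final BAM8-22 challenge near maximal dose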
Target sequence (Q96LB2 whole entry, looked up): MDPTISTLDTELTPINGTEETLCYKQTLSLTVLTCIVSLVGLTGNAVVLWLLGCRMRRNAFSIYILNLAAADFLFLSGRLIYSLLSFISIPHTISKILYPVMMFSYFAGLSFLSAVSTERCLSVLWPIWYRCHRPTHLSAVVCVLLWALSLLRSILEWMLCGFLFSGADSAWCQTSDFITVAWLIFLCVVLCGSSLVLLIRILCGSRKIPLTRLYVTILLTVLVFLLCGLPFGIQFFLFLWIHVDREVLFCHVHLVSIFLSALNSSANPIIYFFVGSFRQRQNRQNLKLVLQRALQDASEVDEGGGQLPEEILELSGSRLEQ
MrgX1 PAM = human MrgX1 positive allosteric modulation, primary screen; MrgX1-HEK293, Fluo-4 calcium flux, FDSS; active compounds read high; B-score at 10 µM; 310,000 tested, 0.63% active;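 active = plate-corrected calcium response at least 3 library SD above typical, normal starting fluorescence, not activating the receptor alone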;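 note: compound read alongside a low EC10 to EC30 dose of BAM8-22 agonist; peak minus trough fluorescence over baseline measured at the second addition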
RGS4 inh = human RGS4 inhibition. HEK293 M3R/RGS4 inducible, Fluo-4 calcium flux; active compounds read high; triggered by carbachol at its EC20. AID 463165. 310,000 tested, 0.45% active. B-score at 10 µM. P49798;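 active = B-score, a plate-corrected calcium signal, over three deviations above library mean, with baseline fluorescence within five deviations of library mean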;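 note: RGS4 expression induced by doxycycline in cells with stable M3 receptor; B-score is computed from the integrated fluorescence ratio over baseline after carbachol; higher B-score means a larger calcium signal and so more RGS4 inhibition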
Target sequence (P49798 whole entry, looked up): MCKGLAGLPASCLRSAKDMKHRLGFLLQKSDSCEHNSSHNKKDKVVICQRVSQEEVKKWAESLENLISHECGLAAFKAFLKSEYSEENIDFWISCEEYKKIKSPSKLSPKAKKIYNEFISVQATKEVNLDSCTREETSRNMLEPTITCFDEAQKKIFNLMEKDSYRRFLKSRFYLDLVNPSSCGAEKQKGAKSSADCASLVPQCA
MrgX1 agonist = human MrgX1 receptor agonism, primary screen; 310,000 tested, 0.44% active; B-score at 10 µM; AID 588627; MrgX1-HEK293 cells, Fluo-4 calcium fluorescence, agonist mode; active compounds read high; Q96LB2;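 active = calcium response B-score plate-corrected fluorescence ratio at least 3 library SD, with starting fluorescence B-score inside 5 SD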
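Assay system: MrgX1-expressing HEK293 cells / Amount: fifteen thousand cells per well / Doses: test compound in the initial addition of three / Timing: cells plated overnight, dye loaded 0.5 h 37 °C, 0.5 h room temperature / Technique: kinetic calcium dye fluorescence, Fluo-4 NW / Control set: positive and negative controls per plate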
RGS4 inh valid = RGS4 inhibitor validation. calcium response, % at 10 µM. 1,700 tested, 65% active. HEK293 M3R/RGS4, carbachol calcium Fluo-4 fluorescence; carbachol added at its EC20; 0 = buffer wells, 100 = carbachol control. shares compounds with RGS4 inh. AID 492999;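 active = duplicate-averaged calcium response above the buffer-only control mean plus 5 SD of those controls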;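 note: integrated fluorescence ratio F max minus min over baseline F0; higher response in RGS4-induced cells means RGS4 inhibition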
M3R Ca ctr = non-induced cell nonspecific activity of RGS4 inhibitors. activity (percent), % at 10 µM. 1,900 tested, 20% active. HEK293 M3R non-induced, carbachol calcium Fluo-4; submaximal (EC20) carbachol stimulus; buffer wells 0%, carbachol control wells 100%. AID 493000. shares compounds with RGS4 inh; call rule not given here;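 note: RGS4 induction absent so cells express M3R without RGS4; higher means more calcium signal and flags a non-specific hit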
M3R basal Ca ctr = second RGS4 inhibitor counter-screen in uninduced cells lacking carbachol | 1,900 tested, 22% active | HEK293 M3R/RGS4 non-induced, Fluo-4 calcium, no carbachol; normalised: buffer wells 0%, carbachol wells 100% | shares compounds with RGS4 inh | calcium response (agonist-mode artifact), % at 10 µM;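 active = duplicate-averaged calcium rise in uninduced cells above buffer wells' mean plus 5 SD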
MrgX1 ag reconf = human MrgX1 agonism, re-confirmation screen. 600 tested, 78% active. shares compounds with MrgX1 agonist. activation, % at 10 µM. AID 602412. MrgX1-HEK293, Fluo-4 calcium fluorescence, FDSS;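 active = calcium signal rise, corrected for plate position, at least 3 library SD high, with starting brightness within 5 such deviations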
MrgX1 allo conf = confirmation of human MrgX1 receptor positive allosteric modulators; shares compounds with MrgX1 PAM; activation (ratio percentage), % at 10 µM; 1,200 tested, 13% active; AID 602413; MrgX1-HEK293, Fluo-4 calcium fluorescence, FDSS;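 active = ratio at least 3 SD above the weak peptide control, stable starting fluorescence, no direct agonism earlier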;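 note: compound followed by low BAM8-22 agonist challenge near EC20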
HEK293 Ca flux = counter-screen for MrgX1 antagonists: effect in parental HEK293 cells | shares compounds with MrgX1 antag | Fluo-4 calcium fluorescence, FDSS | fluorescence ratio F(max-min)/F0 at 10 µM | 4,000 tested, 2% active | AID 624111;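 active = duplicate-averaged calcium fluorescence ratio at least three times the standard deviation of buffer wells, a nonspecific response in parental cells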
HEK293 Ca counter = MrgX1 allosteric activator counter-screen hit in parental HEK293 cells; shares compounds with MrgX1 antag; parental HEK293 calcium flux, Fluo-4 fluorescence ratio; active compounds read high; fluorescence ratio F(max-min)/F0 at 10 µM; 4,000 tested, 0.4% active; AID 624114;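 active = calcium fluorescence ratio, averaged over duplicates, at least 3 SD of the buffer-well ratio, meaning a nonspecific response in receptor-free cells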;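 note: untransfected parental HEK293 lacking MrgX1 used as counterscreen for MrgX1 allosteric activators; fluorescence change taken during the second addition on a kinetic imager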
HEK293 Ca cntr2 = activity in parental HEK293 cells lacking MrgX1 receptor. shares compounds with MrgX1 antag. Fluo-4 calcium fluorescence (FDSS); active compounds read high. fluorescence ratio F(max-min)/F0 at 10 µM. 4,000 tested, 8.7% active. AID 624115;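 active = calcium fluorescence ratio at least three times the spread of buffer wells, meaning a non-specific response in parental cells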
Large screens that a line does not name were inactive (follow-up assays come after a bar, where shown). In the library only some 3.5% were active in any assay of this set; here they are far more common.

O=C(NC(=S)NNC(=O)c1cccs1)c1ccccc1	MrgX1 agonist 132 | MrgX1 ag reconf 547% | HEK293 Ca flux inactive | HEK293 Ca counter inactive | HEK293 Ca cntr2 107
CCCCN(C)c1nc(-c2ccco2)c2c(c1C#N)CC(C)(C)OC2	RGS4 inh 7.17, MrgX1 agonist 28.3 | RGS4 inh valid inactive | M3R Ca ctr inactive | M3R basal Ca ctr 34.5% | MrgX1 ag reconf 84.5% | HEK293 Ca flux inactive | HEK293 Ca counter inactive | HEK293 Ca cntr2 inactive
CC(=O)/C=C/c1ccc2ccccc2n1	RGS4 inh 24.7 | RGS4 inh valid 49.5% | M3R Ca ctr inactive | M3R basal Ca ctr inactive
O=c1c2cc(Br)ccc2nc(-c2ccc(Cl)cc2)n1O	MrgX1 agonist 143 | MrgX1 ag reconf 661% | HEK293 Ca flux inactive | HEK293 Ca counter inactive | HEK293 Ca cntr2 129
CCOC(=O)Cn1c(COc2ccccc2OC)[n+](C)c2ccccc21	none
COc1ccc(C(=O)Nc2ccccc2C(=O)O)cc1Cl	none
COc1ccc(N=Cc2c(O)c3ccccc3n2C(C)=O)cc1	MrgX1 agonist 62 | MrgX1 ag reconf 583% | HEK293 Ca flux inactive | HEK293 Ca counter inactive | HEK293 Ca cntr2 110
Cc1cnnn1-c1ccc(C(=O)CCl)cc1	RGS4 inh 11, MrgX1 agonist 28 | RGS4 inh valid 86% | M3R Ca ctr 38% | M3R basal Ca ctr 19% | MrgX1 ag reconf 252% | HEK293 Ca flux inactive | HEK293 Ca counter inactive | HEK293 Ca cntr2 48
O=C1Cc2ccccc2Sc2ccc(O)cc21	MrgX1 agonist 29 | MrgX1 ag reconf 114% | HEK293 Ca flux inactive | HEK293 Ca counter inactive | HEK293 Ca cntr2 inactive
CC(C)(C)c1ccc(/C=C(\c2nc3ccccc3[nH]2)S(=O)(=O)c2ccccc2)cc1	none | RGS4 inh valid inactive | M3R Ca ctr inactive | M3R basal Ca ctr inactive
CCOc1ccc(OCc2ccc(C(=O)N3CCCC3)o2)cc1	none
Cc1ccccc1Nc1nc(N)nc(-c2oc3ccccc3c2C)n1	MrgX1 PAM 47, RGS4 inh 6 | RGS4 inh valid 27% | M3R Ca ctr 42% | M3R basal Ca ctr inactive | MrgX1 allo conf 33% | HEK293 Ca flux inactive | HEK293 Ca counter inactive | HEK293 Ca cntr2 inactive
N#Cc1c(-c2c(Cl)cccc2Cl)noc1/C=C/Nc1ccc(C(=O)O)cc1	MrgX1 PAM 11.5, RGS4 inh 5.44 | RGS4 inh valid 18.0% | M3R Ca ctr inactive | M3R basal Ca ctr inactive | MrgX1 allo conf inactive | HEK293 Ca flux inactive | HEK293 Ca counter inactive | HEK293 Ca cntr2 inactive
O=C1CCC(C(=O)N2CCN(c3ccccc3)CC2)CN1CC1CCCCC1 (stereo unspecified)	none
Cc1cc(/C=C2\NC(=S)N(C)C2=O)ccc1N1CCCC1	MrgX1 agonist 91 | MrgX1 ag reconf inactive | HEK293 Ca flux 0.3 | HEK293 Ca counter inactive | HEK293 Ca cntr2 203
Cc1ccc(Sc2cc(C)nc(-c3ccccn3)n2)cc1	MrgX1 agonist 31 | MrgX1 ag reconf 210% | HEK293 Ca flux inactive | HEK293 Ca counter inactive | HEK293 Ca cntr2 inactive
CC(=O)NCCC(=O)Nc1nc2ccc(Oc3ccccc3)cc2s1	none
O=C1NC(=Nc2ccccc2Cl)S/C1=C\c1cccc([N+](=O)[O-])c1O	none | RGS4 inh valid inactive | M3R Ca ctr inactive | M3R basal Ca ctr inactive
CCOC(=O)C1CCCN(C(=O)c2ccc([N+](=O)[O-])c(C)c2)C1 (stereo unspecified)	none
CCCOc1ccccc1C1CC(=O)NC(C)=C1C(=O)OCC(C)C (stereo unspecified)	none
COc1ccc2nc(NC(=O)c3ccccc3O)sc2c1	none
O=C(NCCc1ccccc1)c1cc(S(=O)(=O)N2CCCC2)ccc1F	none
O=C(CCN1CCN(c2ccccc2F)CC1)c1ccc(Br)cc1	RGS4 inh 19, MrgX1 agonist 40 | RGS4 inh valid 39% | M3R Ca ctr inactive | M3R basal Ca ctr 8.5% | MrgX1 ag reconf inactive | HEK293 Ca flux inactive | HEK293 Ca counter inactive | HEK293 Ca cntr2 inactive
COc1ccc2[nH]c(=O)c(C(c3nnnn3C(C)(C)C)N(Cc3ccco3)CC3CCCO3)cc2c1 (stereo unspecified)	none | M3R Ca ctr inactive | M3R basal Ca ctr 7.0%
O=C1/C(=C/c2ccc(O)c([N+](=O)[O-])c2)SC(=S)N1Cc1ccccc1	MrgX1 antag -5.7, RGS4 inh 7.8 | RGS4 inh valid 11% | M3R Ca ctr 37% | M3R basal Ca ctr inactive
Cc1cc(N2CCOCC2)n2ncc(-c3ccc(Cl)cc3)c2n1	none | RGS4 inh valid inactive | M3R Ca ctr inactive | M3R basal Ca ctr inactive
CCC(C)Nc1nc2c(c(=O)[nH]c(=O)n2C)n1CCC(C)C (stereo unspecified)	none | RGS4 inh valid inactive | M3R Ca ctr inactive | M3R basal Ca ctr inactive
Cc1ccc(S(=O)(=O)CCC(=O)c2ccc(O)cc2O)cc1	RGS4 inh 24, MrgX1 agonist 30 | RGS4 inh valid 62% | M3R Ca ctr 46% | M3R basal Ca ctr inactive | MrgX1 ag reconf 127% | HEK293 Ca flux inactive | HEK293 Ca counter inactive | HEK293 Ca cntr2 inactive
CCCn1c(C)cc(C(=O)COc2ccc(S(=O)(=O)N(CC)CC)cc2[N+](=O)[O-])c1C	none
O=C(Cn1nc(Cl)nc1Cl)c1ccc2c(c1)OCCO2	MrgX1 agonist 53 | MrgX1 ag reconf 194% | HEK293 Ca flux inactive | HEK293 Ca counter inactive | HEK293 Ca cntr2 inactive
CCNc1nc(NC(C)C)nc(N(C#N)Cc2ccccc2)n1	MrgX1 agonist 42 | MrgX1 ag reconf 185% | HEK293 Ca flux inactive | HEK293 Ca counter inactive | HEK293 Ca cntr2 inactive
Nc1ncnc2c1ncn2C1OC(CO)C(O)C1O (stereo unspecified)	MrgX1 PAM 9.4, RGS4 inh 9.4 | RGS4 inh valid 41% | M3R Ca ctr 71% | M3R basal Ca ctr inactive | MrgX1 allo conf inactive | HEK293 Ca flux inactive | HEK293 Ca counter inactive | HEK293 Ca cntr2 inactive
COc1cc(C(=O)CCN2CCC(c3ccccc3)C2)cc(OC)c1OC (stereo unspecified)	none
